Laboratory results from ChEMBL document CHEMBL3112453, “Novel lung adenocarcinoma and nuclear factor-kappa B (NF-κB) inhibitors: synthesis and evaluation of lantadene congeners” (Eur J Med Chem, 2014).

Columns and labels:
[1] = test system: A549; experiment: Cytotoxicity against human A549 cells after 48 hrs by MTT assay; assay type: functional, cell-based
Method in brief: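 A549 cells grown in RPMI with 5% FBS and 1% penicillin-streptomycin. Seeded at 4000 cells/well, attached overnight, then exposed to compound at 0.01–100 µmol for 48 h. MTT added for 4 h, formazan dissolved in DMSO, absorbance read at 570 nm. Mean of at least three independent experiments, each in triplicate.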

[2] = test system: A549; experiment: Cytotoxicity against human A549 cells transfected with NF-kappaB assessed as reduction of cell viability relative to control; assay type: cell-based; set-up: concentration or dose not given beside the values
[3] = Inhibition of TNF-alpha-induced NF-kappaB (unknown origin) activation transfected in human A549 cells after 7 hrs by bright-glo luciferase reporter gene assay; assay type: cell-based
Method in brief: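 A549 cells co-transfected with pNF-κB-Luc and pSV-β-galactosidase (internal control) using lipofectamine. Medium changed at 6 h, cells cultured a further 6 h, then given TNF-α 15 ng/ml and compound together for 7 h. Read-out is Bright-Glo luciferase, corrected for background and viability and expressed relative to TNF-α-only cells. IC50 from a variable-slope sigmoidal fit.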

[4] = Metabolic stability in 80% human plasma assessed as compound remaining at 5 mg/ml measured at 15 mins by HPLC analysis; assay type: ADME, cell-free; settings: read-out: Stability
Method in brief: (§1)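 Human plasma at 80%, diluted with isotonic phosphate buffer pH 7.4, 37 °C in a water bath. Compound stock is 5 mg/ml in THF, diluted 1:10 into the plasma. Samples were taken at 0, 15, 30, 60 and 120 min, quenched in ACN, centrifuged 5 min, and the supernatant analysed by HPLC for ester remaining.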

[5] = Metabolic stability in 80% human plasma assessed as compound remaining at 5 mg/ml measured at 30 mins by HPLC analysis; assay type: ADME, cell-free; settings: read-out: Stability; method in brief: as §1
[6] = Metabolic stability in 80% human plasma assessed as compound remaining at 5 mg/ml measured at 120 mins by HPLC analysis; assay type: ADME, cell-free; settings: read-out: Stability; method in brief: as §1
[7] = Chemical stability in simulated gastric fluid assessed as compound remaining at 5 mg/ml at pH 2 measured at 2 hrs by HPLC analysis; assay type: physicochemical; settings: read-out: Stability
Method in brief: (§2)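 Stability in simulated gastric fluid, HCl buffer pH 2, 37 °C in a water bath. Compound stock is 5 mg/ml in THF, diluted 1:10 into buffer. Samples were taken at 0, 2, 5, 8 and 12 h, diluted with ACN and analysed by HPLC. % remaining = peak area at each time / peak area at 0 min × 100.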

[8] = Metabolic stability in 80% human plasma assessed as compound remaining at 5 mg/ml measured at 60 mins by HPLC analysis; assay type: ADME, cell-free; settings: read-out: Stability; method in brief: as §1
[9] = target: T1, Inhibitor of nuclear factor kappa-B kinase subunit beta (Homo sapiens, UniProt O14920); experiment: Inhibition of FLAG-tagged human recombinant IKKbeta phosphorylation expressed in baculovirus infected insect Sf9 cells after 1 hr by luminescence assay
T1 sequence (O14920 whole entry): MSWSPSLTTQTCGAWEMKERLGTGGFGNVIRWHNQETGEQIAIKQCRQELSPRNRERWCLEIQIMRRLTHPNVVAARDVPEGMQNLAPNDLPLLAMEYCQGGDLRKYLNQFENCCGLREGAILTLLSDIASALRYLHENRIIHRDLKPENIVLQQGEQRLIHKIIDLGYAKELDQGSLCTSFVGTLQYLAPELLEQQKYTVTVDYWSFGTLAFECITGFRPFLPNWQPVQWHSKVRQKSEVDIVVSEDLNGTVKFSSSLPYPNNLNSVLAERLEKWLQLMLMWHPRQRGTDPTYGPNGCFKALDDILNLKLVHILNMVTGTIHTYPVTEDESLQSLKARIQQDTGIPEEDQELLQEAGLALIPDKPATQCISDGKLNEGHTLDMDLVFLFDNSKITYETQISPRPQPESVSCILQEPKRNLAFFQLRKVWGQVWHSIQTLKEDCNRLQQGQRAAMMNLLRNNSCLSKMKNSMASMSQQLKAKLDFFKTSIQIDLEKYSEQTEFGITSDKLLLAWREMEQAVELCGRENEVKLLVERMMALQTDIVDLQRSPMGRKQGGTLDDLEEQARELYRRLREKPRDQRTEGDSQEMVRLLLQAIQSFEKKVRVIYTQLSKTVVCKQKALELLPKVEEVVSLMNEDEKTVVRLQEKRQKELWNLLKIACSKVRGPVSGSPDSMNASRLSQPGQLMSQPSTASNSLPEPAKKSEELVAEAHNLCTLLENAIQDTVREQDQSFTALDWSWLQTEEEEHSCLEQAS
Method in brief: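 Kinase reaction ran 1 h at room temperature with bacterially expressed GST-IkBα substrate and 500 nmol ATP, in 25 mmol/l HEPES pH 7.5, 10 mmol/l Mg acetate, 1 mmol DTT, 0.01% BSA and 0.01% Tween20. Stopped with equal volume Kinase-Glo, 10 min RT, then luminescence of remaining ATP read.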

[10] = Chemical stability in simulated gastric fluid assessed as compound remaining at 5 mg/ml at pH 2 measured at 8 hrs by HPLC analysis; assay type: physicochemical; settings: read-out: Stability; method in brief: as §2
[11] = Chemical stability in simulated gastric fluid assessed as compound remaining at 5 mg/ml at pH 2 measured at 12 hrs by HPLC analysis; assay type: physicochemical; settings: read-out: Stability; method in brief: as §2
[12] = Chemical stability in simulated gastric fluid assessed as compound remaining at 5 mg/ml at pH 2 measured at 5 hrs by HPLC analysis; assay type: physicochemical; settings: read-out: Stability; method in brief: as §2

Row | IC50 [3] [µmol] | Compound | IC50 [1] [µmol] | Activity [2] [%] | other results
1 | > 10 | CC(C)=CC(=O)O[C@@H]1CC(C)(C)C[C@H]2C3=CC[C@@H]4[C@@]5(C)CC/C(=N\O)C(C)(C)[C@@H]5CC[C@@]4(C)[C@]3(C)CC[C@@]12C(=O)O | > 10 | < 5 | –
2 | > 10 | CC1(C)C[C@@H](OC(=O)c2ccccc2Cl)[C@]2(C(=O)O)CC[C@]3(C)C(=CC[C@@H]4[C@@]5(C)CCC(=O)C(C)(C)[C@@H]5CC[C@]43C)[C@@H]2C1 | > 10 | < 5 | –
3 | 4.64 | CC(C)=CC(=O)O[C@@H]1CC(C)(C)C[C@H]2C3=CC[C@@H]4[C@@]5(C)CC[C@H](OC(=O)c6ccccc6)C(C)(C)[C@@H]5CC[C@@]4(C)[C@]3(C)CC[C@@]12C(=O)O | 7.2 | < 5 | –
4 | 0.56 | C/C=C(\C)C(=O)O[C@@H]1CC(C)(C)C[C@H]2C3=CC[C@@H]4[C@@]5(C)CC[C@H](OC(=O)/C=C/c6ccccc6)C(C)(C)[C@@H]5CC[C@@]4(C)[C@]3(C)CC[C@@]12C(=O)O | 0.12 | < 5 | remaining at 0.25 h, 5 mg/ml [4]: 74.2%; remaining at 0.5 h, 5 mg/ml [5]: 54.7%; remaining at 2 h, 5 mg/ml [6]: 36.8%; remaining at 2 h, 5 mg/ml [7]: 96.4%; remaining at 1 h, 5 mg/ml [8]: 46.8%; IC50 [9]: 1.2 µmol; remaining at 8 h, 5 mg/ml [10]: 84.7%; remaining at 12 h, 5 mg/ml [11]: 76.6%; remaining at 5 h, 5 mg/ml [12]: 90.7%
5 | 6.42 | CC1(C)C[C@@H](O)[C@]2(C(=O)O)CC[C@]3(C)C(=CC[C@@H]4[C@@]5(C)CCC(=O)C(C)(C)[C@@H]5CC[C@]43C)[C@@H]2C1 | > 10 | < 5 | –
6 | > 10 | CC1(C)C[C@@H](OC(=O)c2ccccc2)[C@]2(C(=O)O)CC[C@]3(C)C(=CC[C@@H]4[C@@]5(C)CCC(=O)C(C)(C)[C@@H]5CC[C@]43C)[C@@H]2C1 | > 10 | < 5 | –
7 | 1.06 | C/C=C(/C)C(=O)O[C@@H]1CC(C)(C)C[C@H]2C3=CC[C@@H]4[C@@]5(C)CCC(=O)C(C)(C)[C@@H]5CC[C@@]4(C)[C@]3(C)CC[C@@]12C(=O)O [LANTADENE A] | 2.84 | < 5 | –
8 | 5.04 | C/C=C(\C)C(=O)O[C@@H]1CC(C)(C)C[C@H]2C3=CC[C@@H]4[C@@]5(C)CC[C@H](OC(=O)c6ccccc6)C(C)(C)[C@@H]5CC[C@@]4(C)[C@]3(C)CC[C@@]12C(=O)O | 7.36 | < 5 | –
9 | 2.8 | C/C=C(\C)C(=O)O[C@@H]1CC(C)(C)C[C@H]2C3=CC[C@@H]4[C@@]5(C)CC[C@H](OC(C)=O)C(C)(C)[C@@H]5CC[C@@]4(C)[C@]3(C)CC[C@@]12C(=O)O | 5.42 | < 5 | –
10 | > 10 | C/C=C(\C)C(=O)O[C@@H]1CC(C)(C)C[C@H]2C3=CC[C@@H]4[C@@]5(C)CC/C(=N\O)C(C)(C)[C@@H]5CC[C@@]4(C)[C@]3(C)CC[C@@]12C(=O)O | > 10 | < 5 | –
11 | 0.42 | CC(C)=CC(=O)O[C@@H]1CC(C)(C)C[C@H]2C3=CC[C@@H]4[C@@]5(C)CC[C@H](OC(=O)/C=C/c6ccccc6)C(C)(C)[C@@H]5CC[C@@]4(C)[C@]3(C)CC[C@@]12C(=O)O | 0.08 | < 5 | remaining at 0.25 h, 5 mg/ml [4]: 74.7%; remaining at 0.5 h, 5 mg/ml [5]: 55.5%; remaining at 2 h, 5 mg/ml [6]: 39.2%; remaining at 2 h, 5 mg/ml [7]: 97.2%; remaining at 1 h, 5 mg/ml [8]: 48.1%; IC50 [9]: 0.94 µmol; remaining at 8 h, 5 mg/ml [10]: 87.6%; remaining at 12 h, 5 mg/ml [11]: 81%; remaining at 5 h, 5 mg/ml [12]: 92.5%
12 | 2.32 | CC(=O)O[C@H]1CC[C@]2(C)[C@H]3CC=C4[C@@H]5CC(C)(C)C[C@@H](OC(=O)C=C(C)C)[C@]5(C(=O)O)CC[C@@]4(C)[C@]3(C)CC[C@H]2C1(C)C | 4.9 | < 5 | –
13 | > 10 | COC(=O)[C@@]12CC[C@]3(C)C(=CC[C@@H]4[C@@]5(C)CC[C@H](O)C(C)(C)[C@@H]5CC[C@]43C)[C@@H]1CC(C)(C)C[C@H]2O | > 10 | < 5 | –
14 | 3.7 | CC(C)=CC(=O)O[C@@H]1CC(C)(C)C[C@H]2C3=CC[C@@H]4[C@@]5(C)CC[C@H](OC(=O)c6ccccc6Cl)C(C)(C)[C@@H]5CC[C@@]4(C)[C@]3(C)CC[C@@]12C(=O)O | 6.52 | < 5 | –
15 | > 10 | COC(=O)[C@@]12CC[C@]3(C)C(=CC[C@@H]4[C@@]5(C)CCC(=O)C(C)(C)[C@@H]5CC[C@]43C)[C@@H]1CC(C)(C)C[C@H]2O | > 10 | < 5 | –
16 | 4.18 | C/C=C(\C)C(=O)O[C@@H]1CC(C)(C)C[C@H]2C3=CC[C@@H]4[C@@]5(C)CC[C@H](OC(=O)c6ccccc6Cl)C(C)(C)[C@@H]5CC[C@@]4(C)[C@]3(C)CC[C@@]12C(=O)O | 6.8 | < 5 | –
17 | > 10 | CC1(C)C[C@@H](O)[C@]2(C(=O)O)CC[C@]3(C)C(=CC[C@@H]4[C@@]5(C)CC[C@H](O)C(C)(C)[C@@H]5CC[C@]43C)[C@@H]2C1 | > 10 | < 5 | –
18 | 2.42 | CC1(C)C[C@@H](OC(=O)/C=C/c2ccccc2)[C@]2(C(=O)O)CC[C@]3(C)C(=CC[C@@H]4[C@@]5(C)CCC(=O)C(C)(C)[C@@H]5CC[C@]43C)[C@@H]2C1 | 3.64 | < 5 | –
19 | > 10 | CC(=O)O[C@H]1CC[C@]2(C)[C@H]3CC=C4[C@@H]5CC(C)(C)C[C@@H](OC(C)=O)[C@]5(C(=O)O)CC[C@@]4(C)[C@]3(C)CC[C@H]2C1(C)C | > 10 | < 5 | –

Row | Compound | IC50 [3] [µmol] | IC50 [1] [µmol] | Activity [2] [%] | other results
20 | CC(C)=CC(=O)O[C@@H]1CC(C)(C)C[C@H]2C3=CC[C@@H]4[C@@]5(C)CCC(=O)C(C)(C)[C@@H]5CC[C@@]4(C)[C@]3(C)CC[C@@]12C(=O)O | 1.56 | 1.19 | < 5 | –
21 | CC(C)=CC(=O)O[C@@H]1CC(C)(C)C[C@H]2C3=CC[C@@H]4[C@@]5(C)CC[C@H](O)C(C)(C)[C@@H]5CC[C@@]4(C)[C@]3(C)CC[C@@]12C(=O)O [Reduced Lantadene B] | 1.02 | 0.43 | < 5 | IC50 [9]: 4.24 µmol
22 | C/C=C(/C)C(=O)O[C@@H]1CC(C)(C)C[C@H]2C3=CC[C@@H]4[C@@]5(C)CC[C@H](O)C(C)(C)[C@@H]5CC[C@@]4(C)[C@]3(C)CC[C@@]12C(=O)O [Reduced Lantadene A] | 0.98 | 0.79 | < 5 | IC50 [9]: 2.62 µmol
